# Test results from ChEMBL document CHEMBL4028856, “Discovery of Small Molecules Targeting the Synergy of Cardiac Transcription Factors GATA4 and NKX2-5” (J Med Chem, 2017).
# Activity calls are given as the source filed them. No cut-off for these calls is given here.
# Assays:
# [1] = target: Growth hormone secretagogue receptor type 1 (Homo sapiens) (UniProt Q92847); assay: Antagonist activity at human GHS-R at 10 uM by ELISA; conditions: in the assay text read “by calcium flux assay” for “by ELISA”
# How it was run: (§1)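 GPCR profiling panel of cell-based functional assays covering 165 GPCRs; agonist mode tested at 12.5 μM and antagonist mode at 10 μM, in duplicate.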
# [2] = Induction of aggregation of compound at 3 to 30 uM by nephalometric method
# [3] = target: Homeobox protein Nkx-2.5 (Mus musculus) (UniProt P42582); assay: Inhibition of binding of mouse NKX2-5 to [32P]-double stranded oligonucleotide expressed in African green monkey COS-1 cells at 50 uM preincubated for 10 mins followed by [32P]-double stranded oligonucleotide addition measured after 20 mins by EMSA method; format: cell-based
# How it was run: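 Nuclear extracts from COS-1 cells transfected with pMT2-GATA4 or pMT2-NKX2-5 (harvested 48 h) preincubated 10 min with 50 μM compound, then 20 min with 32P-labeled GATA4- or NKX2-5-site probe; native 5% PAGE, phosphorimager quantitation; antibody supershift controls; mean ± SD, n = 3–5.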
# [4] = target: Transcription factor GATA-4 (Rattus norvegicus) (UniProt P46152); assay: Inhibition of binding of GATA4 to [32P]-double stranded oligonucleotide in neonatal rat ventricular cardiomyocytes at 50 uM measured after 24 hrs by EMSA method
# How it was run: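 Neonatal rat cardiomyocytes treated 24 h with 50 μM; nuclear extracts incubated 20 min with [α-32P]dCTP Klenow-labeled GATA4- or NKX2-5-site oligonucleotide in HEPES/NaCl/KCl/MgCl2 buffer with poly(dI-dC); 5% native PAGE, phosphorimager; supershift with anti-GATA4/NKX2-5; relative to vehicle, mean ± SD, n = 3–5.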
# [5] = target: Mitogen-activated protein kinase 14 (Homo sapiens) (UniProt Q16539); assay: Inhibition of human p38alpha MAPK at 30 uM
# How it was run: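 48-kinase profiling panel; compounds tested at 30 μM in duplicate.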
# [6] = Induction of necrosis in endothelin-1 induced neonatal rat ventricular cardiomyocytes assessed as release of adenylate kinase at 50 uM measured after 24 hrs by bioluminescence assay; format: cell-based; conditions: cardiac muscle cell
# How it was run: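 Neonatal rat cardiomyocytes treated 24 h at 50 μM; adenylate kinase released into medium measured by ToxiLight bioluminescence on a luminometer; relative to vehicle, mean ± SD, n = 3.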
# [7] = target: Hydroxycarboxylic acid receptor 2 (Homo sapiens) (UniProt Q8TDS4); assay: Antagonist activity at human GPR109A expressed in rat Chem-4 cells assessed as inhibition of calcium flux at 10 uM by fluorescence assay; format: functional, cell-based; how it was run: as §1
# [8] = target: Parathyroid hormone 2 receptor (Homo sapiens) (UniProt P49190); assay: Antagonist activity at human PTH2 receptor expressed in rat Chem-1 cells assessed as inhibition of TIP-39 induced calcium flux at 10 uM by fluorescence assay; format: functional, cell-based; how it was run: as §1
# [9] = target: T1, GATA4/NKX2-5 (Rattus norvegicus) (UniProt P46152+O35767); assay: Inhibition of GATA4/NKX2-5 interaction in neonatal rat ventricular cardiomyocytes assessed as decrease in endothelin-1 induced mRNA level of ANP at 10 uM preincubated for 1 hr followed by endothelin-1 addition measured after 23 hrs by real-time PCR analysis
# How it was run: (§2)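 Neonatal rat ventricular myocytes (2–4-day-old Sprague-Dawley or Wistar), preplated, seeded on 6-well plates, moved to complete serum-free medium next day and cultured 24 h. Compounds (10–100 μM) added 1 h before 100 nM endothelin-1 or none; ANP and BNP mRNA quantified by RT-PCR at 24 h, normalized to 18S RNA, relative to vehicle; mean ± SD, n = 3–6.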
# [10] = target: GATA4/NKX2-5 (Mus musculus) (UniProt Q08369+P42582); assay: Inhibition of mouse GATA4/FLAG-tagged NKX2-5 interaction expressed in African green monkey COS-1 cells at 100 uM by coimmunoprecipitation method; format: cell-based
# How it was run: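 FLAG-NKX2-5 and GATA4 lysates from COS-1 cells incubated overnight at 4 °C with anti-FLAG agarose in Tris/NaCl/Triton lysis buffer with protease/phosphatase inhibitors; beads washed thrice, eluted by boiling, SDS-PAGE, immunoblotted for GATA4 and NKX2-5, ECL detection.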
# [11] = target: Cannabinoid receptor 2 (Homo sapiens) (UniProt P34972); assay: Antagonist activity at human CB2 receptor expressed in rat hematopoietic Chem-4 cells assessed as inhibition of CP55940 induced calcium flux at 10 uM by fluorescence assay; format: functional, cell-based; how it was run: as §1
# [12] = target: Cannabinoid receptor 2 (Homo sapiens) (UniProt P34972); assay: Agonist activity at human CB2 receptor expressed in rat hematopoietic Chem-4 cells assessed as induction of calcium flux at 12.5 uM by fluorescence assay; format: functional, cell-based; how it was run: as §1
# [13] = target: T1, GATA4/NKX2-5 (Rattus norvegicus); assay: Inhibition of GATA4/NKX2-5 interaction in neonatal rat ventricular cardiomyocytes assessed as decrease in basal mRNA level of ANP at 10 uM after 24 hrs by real-time PCR analysis; how it was run: as §2
# Chain of Cannabinoid receptor 2 (Homo sapiens) (P34972 whole entry): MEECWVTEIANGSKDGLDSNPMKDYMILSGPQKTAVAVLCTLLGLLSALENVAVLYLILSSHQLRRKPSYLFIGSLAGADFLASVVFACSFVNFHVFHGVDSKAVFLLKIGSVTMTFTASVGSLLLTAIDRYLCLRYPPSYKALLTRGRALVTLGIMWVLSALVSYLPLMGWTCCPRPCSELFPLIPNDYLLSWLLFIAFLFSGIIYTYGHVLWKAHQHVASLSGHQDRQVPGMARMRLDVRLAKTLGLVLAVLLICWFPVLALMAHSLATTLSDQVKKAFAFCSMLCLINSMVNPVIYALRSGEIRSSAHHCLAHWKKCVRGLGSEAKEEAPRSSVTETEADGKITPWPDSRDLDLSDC
# Chain of Hydroxycarboxylic acid receptor 2 (Homo sapiens) (Q8TDS4 whole entry): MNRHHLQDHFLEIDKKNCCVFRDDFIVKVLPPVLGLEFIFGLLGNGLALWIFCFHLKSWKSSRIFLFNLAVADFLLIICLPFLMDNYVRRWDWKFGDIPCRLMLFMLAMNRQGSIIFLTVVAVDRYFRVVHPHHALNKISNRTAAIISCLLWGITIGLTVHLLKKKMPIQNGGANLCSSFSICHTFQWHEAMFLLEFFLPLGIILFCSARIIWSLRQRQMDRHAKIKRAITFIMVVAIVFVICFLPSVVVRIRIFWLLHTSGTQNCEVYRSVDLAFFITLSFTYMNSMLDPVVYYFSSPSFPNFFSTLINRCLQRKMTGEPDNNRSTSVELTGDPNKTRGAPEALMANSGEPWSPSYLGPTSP
# Chain of Transcription factor GATA-4 (Rattus norvegicus) (P46152 whole entry): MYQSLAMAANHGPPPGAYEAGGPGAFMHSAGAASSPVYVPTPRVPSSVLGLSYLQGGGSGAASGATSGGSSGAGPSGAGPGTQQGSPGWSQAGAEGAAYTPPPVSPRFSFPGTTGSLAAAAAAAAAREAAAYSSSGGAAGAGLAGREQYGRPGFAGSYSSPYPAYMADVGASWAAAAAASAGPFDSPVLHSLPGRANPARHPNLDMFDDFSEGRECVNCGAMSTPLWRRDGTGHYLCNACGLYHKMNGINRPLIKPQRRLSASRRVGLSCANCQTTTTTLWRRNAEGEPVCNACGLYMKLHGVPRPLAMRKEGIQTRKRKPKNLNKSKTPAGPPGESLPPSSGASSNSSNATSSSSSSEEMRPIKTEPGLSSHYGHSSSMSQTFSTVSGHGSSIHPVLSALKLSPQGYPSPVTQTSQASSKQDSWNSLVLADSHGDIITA
# Chain of Parathyroid hormone 2 receptor (Homo sapiens) (P49190 whole entry): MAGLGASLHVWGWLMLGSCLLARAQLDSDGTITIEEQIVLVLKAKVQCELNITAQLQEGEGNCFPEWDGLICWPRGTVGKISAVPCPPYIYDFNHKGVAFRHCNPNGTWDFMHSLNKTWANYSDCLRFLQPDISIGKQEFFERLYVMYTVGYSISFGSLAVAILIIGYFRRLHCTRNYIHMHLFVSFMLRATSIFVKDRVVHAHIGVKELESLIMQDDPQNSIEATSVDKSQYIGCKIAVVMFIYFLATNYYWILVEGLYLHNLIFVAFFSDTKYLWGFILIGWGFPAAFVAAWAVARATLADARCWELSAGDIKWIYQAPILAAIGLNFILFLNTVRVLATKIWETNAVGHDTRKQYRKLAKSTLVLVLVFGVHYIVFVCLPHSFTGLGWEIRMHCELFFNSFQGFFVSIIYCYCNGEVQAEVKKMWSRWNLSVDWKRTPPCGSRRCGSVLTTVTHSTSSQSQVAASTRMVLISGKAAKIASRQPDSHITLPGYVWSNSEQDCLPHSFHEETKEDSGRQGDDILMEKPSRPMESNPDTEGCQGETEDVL
# Chain of Growth hormone secretagogue receptor type 1 (Homo sapiens) (Q92847 whole entry): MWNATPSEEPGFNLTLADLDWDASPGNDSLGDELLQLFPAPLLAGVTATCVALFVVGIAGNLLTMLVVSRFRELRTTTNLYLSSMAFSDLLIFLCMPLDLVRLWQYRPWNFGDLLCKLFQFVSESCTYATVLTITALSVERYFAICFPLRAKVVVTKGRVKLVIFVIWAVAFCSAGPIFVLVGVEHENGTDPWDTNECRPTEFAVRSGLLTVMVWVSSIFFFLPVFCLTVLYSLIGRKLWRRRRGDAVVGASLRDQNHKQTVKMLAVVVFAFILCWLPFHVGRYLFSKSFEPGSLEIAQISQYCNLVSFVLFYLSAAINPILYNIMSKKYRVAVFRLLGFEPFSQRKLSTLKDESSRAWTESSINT
# Chain of Homeobox protein Nkx-2.5 (Mus musculus) (P42582 whole entry): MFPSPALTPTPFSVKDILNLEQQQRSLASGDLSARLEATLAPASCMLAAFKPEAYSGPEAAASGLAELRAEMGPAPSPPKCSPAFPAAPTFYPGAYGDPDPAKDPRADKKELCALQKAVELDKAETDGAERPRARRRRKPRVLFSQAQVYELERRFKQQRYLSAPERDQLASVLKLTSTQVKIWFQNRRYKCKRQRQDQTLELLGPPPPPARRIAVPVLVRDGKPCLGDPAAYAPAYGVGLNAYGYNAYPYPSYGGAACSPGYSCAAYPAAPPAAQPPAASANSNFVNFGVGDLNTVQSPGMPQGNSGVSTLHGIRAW
# Chain of Mitogen-activated protein kinase 14 (Homo sapiens) (Q16539 whole entry): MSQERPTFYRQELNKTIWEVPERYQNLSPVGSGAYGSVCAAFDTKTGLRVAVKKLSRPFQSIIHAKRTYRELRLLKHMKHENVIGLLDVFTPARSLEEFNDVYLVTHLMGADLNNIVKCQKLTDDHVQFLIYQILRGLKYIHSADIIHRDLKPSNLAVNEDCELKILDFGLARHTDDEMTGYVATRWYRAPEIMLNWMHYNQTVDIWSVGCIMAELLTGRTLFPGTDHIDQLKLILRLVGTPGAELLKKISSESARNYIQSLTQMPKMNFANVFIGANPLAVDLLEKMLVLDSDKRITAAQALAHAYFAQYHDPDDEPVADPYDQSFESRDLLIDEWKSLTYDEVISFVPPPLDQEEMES
smiles,measurement,setting,value
CCN(CC)c1ccc(NC(=O)c2c(-c3ccccc3)noc2C)cc1,inhibition,[1],65.2%
same,Activity,[2],inactive
same,inhibition,[3],inactive
same,inhibition,[4],29%
same,inhibition,[5],inactive
same,Activity,[6],Non-Toxic
same,inhibition,[7],58.5%
same,inhibition,[8],59.5%
same,inhibition,[9],32%
same,inhibition,[10],Active
same,inhibition,[11],91.8%
same,Activity,[12],inactive
same,inhibition,[13],81%
